Published values gathered from unrelated publications.
Compare with care: the assays were run in different laboratories.
Target: MAP kinase-activated protein kinase 2 (MAPKAPK2, Homo sapiens, UniProt P49137)

Cn1cc(-c2cc(F)cc(N3CCn4c(cc5c4CCCC5)C3=O)c2CO)cc(Nc2ccc(N3CCN(C4COC4)CC3)cn2)c1=O  inhibition (enzyme activity; inhibitor; 0.1 µM): 5%
COc1ncccc1-c1cnn2ccc(N3CCN(C(=O)OC(C)C)CC3)nc12  remaining binding (binding; competition with immobilised ligand; 1 µM): 100%
O=c1[nH]c2ccccc2n1C1CCN(Cc2ccc(-c3[nH]c4cc5ncnc5cc4nc3-c3ccccc3)cc2)CC1  remaining signal (cell-free assay; 0.5 µM): 98.7%
COc1cc(Cl)c(C(=O)N[C@@H](CN[C@H]2CC[C@@H](N)CC2)Cc2ccc(C#N)cc2)cc1-c1ccc(CN[C@H](C)c2ccc(C)cc2)o1  remaining activity (enzyme activity; inhibitor; 1 µM): 107%
COc1cc(Nc2ncc(F)c(Nc3ccc4c(n3)NC(=O)C(C)(C)O4)n2)cc(OC)c1OC  inhibition (binding; 10 µM): 0%
Cc1nn(C)cc1-c1nc2c(N3CCN(Cc4ccc(Cl)cc4)CC3)c(Cl)cnc2[nH]1  remaining binding (binding; competition with immobilised ligand; 1 µM): 100%
Cn1cc(-c2cccc(N3CCc4c(sc5c4CC(C)(C)C5)C3=O)c2CO)cc(Nc2ccncn2)c1=O  inhibition (enzyme activity; inhibitor; 1 µM): -5%
C#Cc1n[nH]c2c(-c3cn(C(C)c4ccccn4)c(=O)[nH]c3=O)cc(F)cc12 (centres unmarked)  inhibition (enzyme activity; inhibitor; 1 µM): 13.1%
Nc1ncc(-c2nc(N3CCOCC3)nc(N3CCOCC3)n2)c(C(F)F)n1  remaining binding (binding; competition with immobilised ligand; 10 µM): 85%
Cn1cncc1[C@@](O)(COc1ccc(C#N)cc1-c1ccc(OC(F)(F)F)cc1)c1ccc(C#N)cc1  remaining binding (cell-free assay; competition with immobilised ligand; 1 µM): 61%
CC(C)(C)c1cc(C=C(C#N)C#N)cc(Br)c1O  remaining activity (enzyme activity; inhibitor; 0.5 µM): 92.3%
